ChEMBL document CHEMBL2157982, “Synthesis and structure-activity relationships of 8-substituted-2-aryl-5-alkylaminoquinolines: Potent, orally active corticotropin-releasing factor-1 receptor antagonists” (Bioorg Med Chem, 2012)
≈ marks a conversion by molar mass, not a printed value. Calls of active or inactive are those of the source. The calls are words filed in the database; no cut-off is given here.

Columns and labels:
[1] = molecular target: T1, Corticotropin-releasing factor receptor 1 (Homo sapiens, UniProt P34998); test: Displacement of [125I]-CRF from human CRF1 receptor expressed in HEK293 cells after 2 hrs by scintillation counting; type: cell-based
T1 sequence (P34998 whole entry): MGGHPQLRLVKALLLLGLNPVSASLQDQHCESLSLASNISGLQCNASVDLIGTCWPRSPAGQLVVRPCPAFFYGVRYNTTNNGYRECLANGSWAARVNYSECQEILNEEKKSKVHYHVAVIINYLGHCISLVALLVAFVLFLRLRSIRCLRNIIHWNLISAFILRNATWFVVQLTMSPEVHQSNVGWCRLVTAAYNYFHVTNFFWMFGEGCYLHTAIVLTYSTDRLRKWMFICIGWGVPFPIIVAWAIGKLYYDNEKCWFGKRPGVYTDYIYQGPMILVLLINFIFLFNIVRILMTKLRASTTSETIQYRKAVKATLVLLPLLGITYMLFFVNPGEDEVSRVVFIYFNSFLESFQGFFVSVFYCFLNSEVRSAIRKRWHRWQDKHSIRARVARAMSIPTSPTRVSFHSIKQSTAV
Procedure, shortened: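 Scintillation proximity assay using HEK293/human CRF1 membranes (5 µg/well), WGA-coated SPA beads (1 mg/well) and 0.1 nM [125I] human/rat CRF. Buffer: PBS-type salts, 10 mM MgCl2, 2 mM EGTA, 1.5% BSA, protease inhibitors, pH 7.0. Incubated over 2 h at room temperature, then centrifuged and counted. Nonspecific binding defined with 0.4 µM sauvagine. IC50 from concentration-response curve of % total specific binding.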

[2] = molecular target: T1, Corticotropin-releasing factor receptor 1; test: Antagonist activity at human CRF1 receptor expressed in HEK293 cells assessed as inhibition of CRF-induced intracellular cAMP production preincubated for 30 mins before CRF addition measured after 30 mins by enzyme immunoassay; type: functional, cell-based
[3] = Aqueous solubility of the compound in Dulbecco's phosphate-buffered saline at pH 7.4 by high-throughput HPLC method; type: physicochemical
Procedure, shortened: (§1)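 A 10 mM DMSO stock of compound was diluted 1:100 into buffer in a filter plate and shaken 15 min at room temperature, then filtered. Filtrate analysed by reverse-phase HPLC-UV against an external DMSO standard. Buffers: pH 1.2 HCl/NaCl; pH 5 and 9 Britton–Robinson (acetate/phosphate/borate with KCl, NaOH-adjusted); pH 7.4 Dulbecco's PBS.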

[4] = Solubility of the compound in HCl/NaCl at pH 1.2 by high-throughput HPLC method; type: physicochemical; conditions: HCl/NaCl solution; procedure, shortened: as §1
[5] = Dissociation constant, pKa of the compound; type: physicochemical
[6] = Solubility of the compound in Britton-Robinson buffer at pH 5 by high-throughput HPLC method; type: physicochemical; procedure, shortened: as §1
[7] = Solubility of the compound in Britton-Robinson buffer at pH 9 by high-throughput HPLC method; type: physicochemical; procedure, shortened: as §1
Rattus norvegicus [8] = test: Inhibition of CRF-induced ACTH release in Fischer 344 rat plasma at 30 mg/kg, po administered 60 mins before CRF challenge by RIA; type: functional, organism-based; set-up: dose 30 mg/kg
Procedure, shortened: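 Male Fischer 344 rats (152–177 g) dosed orally 1 h before subcutaneous CRF at 10 µg/kg; controls got vehicle 5% DMSO/5% Cremophor/90% saline. Trunk blood taken 30 min after CRF into EDTA and spun. Plasma ACTH measured in duplicate by immunoradiometric kit against ACTH standard curve. n = 5–6 rats; mean ± S.E.M.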

Mus musculus [9] = test: Anxiolytic activity in po dosed BALB/c mouse assessed as increase in time spent on illuminated box administered 60 mins before test measured for 5 mins by light-dark test; type: functional, organism-based
Procedure, shortened: (§2)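 Male BALB/c mice, n = 10/group, dosed orally 1 h before test. Animals were habituated to 10 lx for at least 2 h (room at 150 lx) and placed in the dark compartment at start. Observed for 5 min, scoring time in the illuminated box and number of tunnel crossings. Mean ± S.E.M., Dunnett test versus vehicle.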

Mus musculus [10] = test: Anxiolytic activity in po dosed BALB/c mouse assessed as increase in number of tunnel crossings administered 60 mins before test measured for 5 mins by light-dark test; type: functional, organism-based; procedure, shortened: as §2
[11] = Half life in Fischer 344 rat at 3 mg/kg, iv; type: ADME, organism-based; set-up: dose 3 mg/kg, route intravenous; conditions: in vivo
Procedure, shortened: (§3)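 Fasted F344 rats (n = 3 per dose, 189.4–205.9 g) received 3 mg/kg iv in 5% EtOH-0.02 mol/L HCl/5% glucose, or 10 mg/kg po in 5% DMSO/5% Cremophor EL/HCl/water. Blood sampled at 0.083 h (iv only), then 0.25–8 h. Brain taken 1 h after po dosing and homogenized. Samples protein-precipitated with imipramine internal standard and quantified by LC–MS/MS (ESI+). Mean ± SEM.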

Rattus norvegicus [12] = test: AUC (infinity) in Fischer 344 rat at 3 mg/kg, iv; type: ADME, organism-based, Plasma; set-up: time infinity, dose 3 mg/kg, route intravenous; conditions: in vivo
Procedure, shortened: (§4)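 Fasted F344 rats (n = 3 per dose, 189.4–205.9 g). iv: 3 mg kg−1 given as 3 mg mL−1 in 5% ethanol-0.02 mol L−1 HCl/5% glucose. p.o.: 10 mg kg−1 given as 2 mg mL−1 in 5% DMSO/5% Cremophor EL/equivalent HCl/H2O. Blood sampled at 0.083 h (iv only), then 0.25, 0.5, 1, 2, 4, 6 and 8 h. Plasma extracted with MeOH/MeCN containing imipramine internal standard and measured by positive-ESI LC–MS/MS. Results given as mean ± SEM.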

[13] = Volume of distribution at steady state in Fischer 344 rat at 3 mg/kg, iv; type: ADME, organism-based; set-up: dose 3 mg/kg, route intravenous; conditions: in vivo, read-out: Vdss; procedure, shortened: as §3
[14] = Total blood clearance in Fischer 344 rat at 3 mg/kg, iv; type: ADME, organism-based; set-up: dose 3 mg/kg, route intravenous; conditions: whole blood; procedure, shortened: as §3
[15] = Cmax in Fischer 344 rat at 10 mg/kg, po; type: ADME, organism-based; set-up: dose 10 mg/kg, route oral; conditions: in vivo; procedure, shortened: as §3
[16] = Tmax in Fischer 344 rat at 10 mg/kg, po; type: ADME, organism-based; set-up: dose 10 mg/kg, route oral; conditions: in vivo; procedure, shortened: as §3
Rattus norvegicus [17] = test: AUC (infinity) in Fischer 344 rat at 10 mg/kg, po; type: ADME, organism-based, Plasma; set-up: time infinity, dose 10 mg/kg, route oral; conditions: in vivo; procedure, shortened: as §4
[18] = Oral bioavailability in Fischer 344 rat at 10 mg/kg; type: ADME, organism-based; conditions: in vivo; procedure, shortened: as §3
[19] = Ratio of drug level in brain to plasma in Fischer 344 rat at 10 mg/kg, po after 1 hr; type: ADME, organism-based; set-up: dose 10 mg/kg, route oral; conditions: brain and plasma, read-out: BPR; procedure, shortened: as §3
Mus musculus [20] = test: Anxiolytic activity in BALB/c mouse assessed as increase in time spent on illuminated box at 30 mg/kg, po administered 60 mins before test measured for 5 mins by light-dark test; type: functional, organism-based; set-up: dose 30 mg/kg; procedure, shortened: as §2
Mus musculus [21] = test: Anxiolytic activity in po dosed BALB/c mouse assessed as increase in number of tunnel crossings at 30 mg/kg, po administered 60 mins before test measured for 5 mins by light-dark test; type: functional, organism-based; set-up: dose 30 mg/kg; procedure, shortened: as §2

| Compound | IC50 [1] | IC50 [2] | solubility [3] | further results |
| --- | --- | --- | --- | --- |
| CCN(CC)c1ccc(F)c2nc(-c3c(OC)cc(COC)cc3OC)c(C)cc12 | 226 nM | 67 nM | 10.5 µM (≈ 4.33 µg/mL) | – |
| CCc1cc2c(N(CC)CC)ccc(OC)c2nc1-c1c(OC)cc(COC)cc1OC | 108 nM | 32 nM | 12.1 µM (≈ 5.31 µg/mL) | – |
| CCN(CC)c1ccc(OC)c2nc(-c3c(OC)cc(COC)cc3OC)c(F)cc12 | 118 nM | 75 nM | 4.6 µM (≈ 1.97 µg/mL) | – |
| CCN(CC)c1ccc(OC)c2nc(-c3c(OC)cc(COC)cc3OC)c(C)cc12 | 110 nM | 91 nM | 74 µM (≈ 31.4 µg/mL) | solubility [4]: > 100 µM; pKa [5]: 6.01; solubility [6]: 98.2 µM (≈ 41.7 µg/mL); solubility [7]: 71 µM (≈ 30.1 µg/mL); Activity (Rattus norvegicus [8]): Active; Activity (Mus musculus [9]): Dose-dependent effect; Activity (Mus musculus [10]): Dose-dependent effect; half-life [11]: 1.73 h; AUC (Rattus norvegicus [12]): 1.542 µg/mL/h; Vd [13]: 2.15 L/kg; clearance [14]: 44 mL/min/kg; Cmax [15]: 305 ng/mL; Tmax [16]: 0.5 h; AUC (Rattus norvegicus [17]): 0.845 µg/mL/h; bioavailability [18]: 16.4%; Kp at 1 h [19]: 0.61 |
| CCN(CC)c1ccc(C)c2nc(-c3c(OC)cc(COC)cc3OC)c(C)cc12 | – | – | 1.7 µM (≈ 0.695 µg/mL) | solubility [4]: > 100 µM; pKa [5]: 5.86; solubility [6]: 22 µM (≈ 8.99 µg/mL); solubility [7]: 2 µM (≈ 0.817 µg/mL) |
| CCN(CCOC)c1ccc(C)c2nc(-c3c(OC)cc(COC)cc3OC)c(C)cc12 | – | – | 7.2 µM (≈ 3.16 µg/mL) | – |
| CCN(CC)c1ccc(C(F)F)c2nc(-c3c(OC)cc(COC)cc3OC)c(C)cc12 | 414 nM | – | < 0.2 µM | – |
| CCCN(CCC)c1ccc(OC)c2nc(-c3c(OC)cc(COC)cc3OC)c(C)cc12 | 105 nM | 99 nM | < 0.2 µM | – |
| CCN(CC)c1ccc(OC)c2nc(-c3c(Cl)cc(COC)cc3OC)c(C)cc12 | 67 nM | 22 nM | 3.7 µM (≈ 1.59 µg/mL) | Activity (Mus musculus [9]): Dose-dependent effect; Activity (Mus musculus [10]): Dose-dependent effect; Activity (Mus musculus [20]): Active; Activity (Mus musculus [21]): Active |
| CCN(CC)c1ccc(C#N)c2nc(-c3c(OC)cc(COC)cc3OC)c(C)cc12 | 102 nM | 36 nM | 3.2 µM (≈ 1.34 µg/mL) | solubility [4]: > 100 µM; pKa [5]: < 3; solubility [6]: 2.1 µM (≈ 0.881 µg/mL); solubility [7]: 4.2 µM (≈ 1.76 µg/mL) |
| CCN(CC)c1ccc(C)c2nc(-c3c(OC)cc(COC)cc3OC)c(Cl)cc12 | – | – | < 0.2 µM | – |
| CCN(CC)c1ccc(C(F)(F)F)c2nc(-c3c(OC)cc(COC)cc3OC)c(C)cc12 | 288 nM | 259 nM | < 0.2 µM | – |
| CCN(CC)c1ccc(C)c2nc(-c3c(OC)cc(COC)cc3OC)c(F)cc12 | – | – | < 0.2 µM | – |
| CCN(CC)c1ccc(OC)c2nc(-c3c(OC)cc(COC)cc3OC)c(Cl)cc12 | 144 nM | 57 nM | 1.9 µM (≈ 0.845 µg/mL) | – |
| CCCN(CCC)c1ccc(C)c2nc(-c3c(OC)cc(COC)cc3OC)c(C)cc12 | – | – | 2 µM (≈ 0.873 µg/mL) | – |
| CCN(CC)c1ccc(OC)c2nc(-c3c(OC)cc(COC)cc3OC)ccc12 | 202 nM | 332 nM | 38.2 µM (≈ 15.7 µg/mL) | – |
| CCN(CC)c1ccc(COC)c2nc(-c3c(OC)cc(COC)cc3OC)c(C)cc12 | > 1000 nM | – | 2.9 µM (≈ 1.27 µg/mL) | – |
| COCCN(CC(C)C)c1ccc(OC)c2nc(-c3c(OC)cc(COC)cc3OC)c(C)cc12 | 156 nM | 65 nM | 8.7 µM (≈ 4.2 µg/mL) | – |
| CCN(CC)c1ccc(C)c2nc(-c3c(OC)cc(COC)cc3OC)ccc12 | – | – | < 0.2 µM | – |
| CCN(CC)c1ccc(OC)c2nc(-c3c(OC)cc(C#N)cc3OC)c(C)cc12 | 132 nM | 63 nM | 11 µM (≈ 4.46 µg/mL) | – |
| CCN(CCOC)c1ccc(OC)c2nc(-c3c(OC)cc(COC)cc3OC)c(C)cc12 | 392 nM | – | 89.4 µM (≈ 40.6 µg/mL) | – |
| CCN(CC)c1ccc(OC)c2nc(-c3c(OC)cc(C)cc3OC)c(C)cc12 | 99 nM | 43 nM | 17.3 µM (≈ 6.83 µg/mL) | – |
| CCN(CC)c1ccc(Cl)c2nc(-c3c(OC)cc(COC)cc3OC)c(C)cc12 | 62 nM | 28 nM | < 0.2 µM | – |
